Eight compounds from ChEMBL document CHEMBL3259808, “Optimization of antitrypanosomatid agents: identification of nonmutagenic drug candidates with in vivo activity” (J Med Chem, 2014) can be followed below.

Values joined by “and” are separate entries in the source; they are usually repeats but may differ in a detail not shown here. Identical values can stand only once.

The test system of data set [1] is Trypanosoma cruzi. The experiment in a line: Antitrypanosomal activity against Trypanosoma cruzi Sylvio X-10 amastigotes infected in African green monkey Vero cells assessed as eradication of amastigotes after 72 hrs by Giemsa staining-based assay. As to conditions: Sylvio X-10, Vero.
The subject of data set [2] is Trypanosoma cruzi. Put plainly: Antitrypanosomal activity against Trypanosoma cruzi Sylvio X-10 amastigotes infected in African green monkey Vero cells assessed as eradication of amastigotes after 5 days by Giemsa staining-based assay. The data set is classed as functional, organism-based. As to conditions: Sylvio X-10, Vero, 120 h. Summed up:
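VERO cells in RPMI 1640 with 10% hiFCS were allowed to adhere for 24 h at 37 °C in 5% CO₂, then infected with tissue-derived trypomastigotes at 10:1. Free parasites were washed off after 24 h, and cultures were treated at five compound doses (text gives 72 h / 5 days). Cultures were methanol-fixed and Giemsa-stained, and infected cells were counted among 300. Quadruplicates were run in three independent experiments. IC50/IC90 were obtained by sigmoidal regression.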

Data set [3] has as its system Salmonella typhimurium. Put plainly: Mutagenic activity in Salmonella typhimurium TA98 at 3.1 to 250 ug/plate by Ames test in presence of mouse liver S9 fraction. In kind it is toxicity, organism-based. As to conditions: salmonella enterica subsp. enterica serovar typhimurium. Summed up: (§1)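 Ames plate-incorporation assay with S. typhimurium TA98 in Vogel-Bonner E minimal glucose agar. Toxicity toward the bacteria was checked first. DMSO solutions were run in triplicate at five consecutive third-dilutions, starting at the highest non-toxic dose. Positive controls were 4-nitro-o-phenylenediamine (20.0 μg/plate) and 2-aminofluorene (10.0 μg/plate); DMSO was the negative control. Revertants were counted manually. A compound was called mutagenic when revertants were at least twice the negative control at two or more consecutive doses.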

Data set [4] deals with Salmonella typhimurium. The experiment in a line: Mutagenic activity in Salmonella typhimurium TA98 at 3.1 to 250 ug/plate by Ames test. In kind it is toxicity, organism-based. As to conditions: salmonella enterica subsp. enterica serovar typhimurium. Put shortly:
as §1

Data set [5] relates to Trypanosoma cruzi. The experiment in a line: Antitrypanosomal activity against Trypanosoma cruzi Tulahuen 2 epimastigotes assessed as growth inhibition after 5 days. As to conditions: Trypanosoma cruzi, Tulahuen 2, 120 h. The data set is classed as functional, organism-based. Summed up:
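Epimastigotes were grown axenically at 28 °C in BHI-tryptose with 5% FBS and seeded from a 5–7 day culture at 1 × 10⁶ cells/mL. Drug from a DMSO stock was added (final DMSO ≤0.4%; the control contained 0.4% DMSO). Duplicates were run. A600 was read at day 5, and % inhibition was calculated relative to day-0 and control readings. IC50 = concentration that halves the absorbance ratio.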

The test system of data set [6] is Salmonella typhimurium. Put plainly: Mutagenic activity in Salmonella typhimurium TA98 at 0.04 to 4 ug/plate by Ames test. In kind it is toxicity, organism-based. As to conditions: salmonella enterica subsp. enterica serovar typhimurium. Summed up: as §1
Data set [7] deals with Salmonella typhimurium. Put plainly: Mutagenic activity in Salmonella typhimurium TA98 at 0.04 to 4 ug/plate by Ames test in presence of mouse liver S9 fraction. As to conditions: salmonella enterica subsp. enterica serovar typhimurium. The data set is classed as toxicity, organism-based. Summed up:
as §1

Data set [8] deals with Salmonella typhimurium. The experiment in a line: Mutagenic activity in Salmonella typhimurium TA98 at 0.005 to 0.4 ug/plate by Ames test in presence of mouse liver S9 fraction. The data set is classed as toxicity, organism-based. As to conditions: salmonella enterica subsp. enterica serovar typhimurium. Put shortly:
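Plate-incorporation Ames test on minimal glucose agar with 500 μL Aroclor-treated mouse liver S9 added. DMSO solutions were tested at five consecutive 3-fold dilutions from the highest non-toxic dose, in triplicate, with a DMSO negative control. Revertants were counted manually; a compound was scored mutagenic when revertants were at least twice the negative control for two or more consecutive doses.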

Data set [9] deals with Salmonella typhimurium. The experiment in a line: Mutagenic activity in Salmonella typhimurium TA98 at 0.005 to 0.4 ug/plate by Ames test. In kind it is toxicity, organism-based. As to conditions: salmonella enterica subsp. enterica serovar typhimurium. Summed up:
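Direct plate incubation on minimal glucose agar (Vogel-Bonner E). Compound toxicity to the bacteria was checked first. DMSO solutions were tested at five consecutive 3-fold dilutions, starting from the highest non-toxic dose, in triplicate, without metabolic activation. DMSO served as negative control. Revertants were counted manually; mutagenic = revertants at least double the negative control at two or more consecutive doses.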

Data set [10] in a line: Selectivity index, ratio of IC50 for mouse J774.1 cells to IC50 for Trypanosoma cruzi Sylvio X-10 amastigotes. As to conditions: read-out: Ratio IC50. In kind it is toxicity. Put shortly:
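J774.1 macrophages grown in DMEM with 10% heat-inactivated FCS and allowed to attach 48 h, then exposed 48 h at 37 °C to 12.5–400.0 μM. Triplicates. MTT 0.1 mg/mL for 3 h, read at 560 nm; IC50 by linear regression against the solvent control. SI = IC50 J774.1 / parasite IC50 (Sylvio X-10 amastigotes or Tulahuen 2 epimastigotes, the latter measured by A600 growth inhibition at day 5).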

Data set [11] is described as follows: Selectivity index, ratio of IC50 for African green monkey Vero cells to IC50 for Trypanosoma cruzi Sylvio X-10 amastigotes. The data set is classed as toxicity, cell-based. As to conditions: read-out: Ratio IC50. Summed up:
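VERO cytotoxicity: cells exposed 48 h at 37 °C, 5% CO2 to serial dilutions from a maximum of 2000 μM (DMSO stocks; DMSO <0.1% control); growth inhibition read by MTT at 570 nm. Amastigote IC50: Sylvio X-10-infected VERO cells, five doses, infected cells counted among 300 (Giemsa), quadruplicate, three experiments, sigmoidal fit. SI = IC50 VERO / IC50 amastigote.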

The test system of data set [12] is Trypanosoma cruzi. The experiment in a line: Antitrypanosomal activity against Trypanosoma cruzi Sylvio X-10 amastigotes infected in African green monkey Vero cells assessed as eradication of amastigotes after 72 hrs by Giemsa staining-based assay. As to conditions: vero.
Data set [13] in a line: Selectivity index, ratio of IC50 for human RBC to IC50 for Trypanosoma cruzi Sylvio X-10 amastigotes. Summed up:
(§2)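 Hemolysis: washed human erythrocytes (2% w/v in PBS) incubated 24 h at 37 °C with compound at final 50, 100 and 200 μM. Ten replicates per concentration. Hemoglobin release read at 405 nm against water lysis as 100%; amphotericin B 1.5 μM was the positive control. SI = IC50 red cells / parasite IC50 (Sylvio X-10 amastigotes or Tulahuen 2 epimastigotes).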

The subject of data set [14] is Salmonella typhimurium. The experiment in a line: Mutagenic activity in Salmonella typhimurium TA98 at 3 to 250 ug/plate by Ames test in presence of mouse liver S9 fraction. In kind it is toxicity, organism-based. As to conditions: salmonella enterica subsp. enterica serovar typhimurium. Put shortly:
as §1

Data set [15] deals with Salmonella typhimurium. The experiment in a line: Mutagenic activity in Salmonella typhimurium TA98 at 3 to 250 ug/plate by Ames test. As to conditions: salmonella enterica subsp. enterica serovar typhimurium. The data set is classed as toxicity, organism-based. Put shortly:
as §1

In data set [16] the test system is Salmonella typhimurium. Put plainly: Mutagenic activity in Salmonella typhimurium TA98 at 6 to 500 ug/plate by Ames test. As to conditions: salmonella enterica subsp. enterica serovar typhimurium. In kind it is toxicity, organism-based. Put shortly: as §1
The subject of data set [17] is Salmonella typhimurium. The experiment in a line: Mutagenic activity in Salmonella typhimurium TA98 at 6 to 500 ug/plate by Ames test in presence of mouse liver S9 fraction. The data set is classed as toxicity, organism-based. As to conditions: salmonella enterica subsp. enterica serovar typhimurium. Put shortly: as §1
Data set [18] concerns Salmonella typhimurium. The experiment in a line: Mutagenic activity in Salmonella typhimurium TA98 at 0.05 to 4 ug/plate by Ames test. In kind it is toxicity, organism-based. As to conditions: salmonella enterica subsp. enterica serovar typhimurium. Summed up:
as §1

Data set [19] concerns Salmonella typhimurium. Put plainly: Mutagenic activity in Salmonella typhimurium TA98 at 0.05 to 4 ug/plate by Ames test in presence of mouse liver S9 fraction. The data set is classed as toxicity, organism-based. As to conditions: salmonella enterica subsp. enterica serovar typhimurium. Summed up: as §1
The nature of data set [20]: Selectivity index, ratio of IC50 for human RBC to IC50 for Trypanosoma cruzi Tulahuen 2 epimastigotes. Put shortly: as §2

Turning to `Br.C=CCn1c(-c2ccc(Cl)cc2)cs\c1=N/N=C/C=C/C=C/c1cccs1`, the IC90 with Trypanosoma cruzi [1] was over 25 µM. The IC50 is over 25 µM with Trypanosoma cruzi [2] and 11 µM in the data set on Trypanosoma cruzi [5]. The Activity result in the data set with Salmonella typhimurium [3] and in the data set on Salmonella typhimurium [4] was “Non-toxic” each time.
With `C=CCn1c(-c2ccc(N)cc2)cs\c1=N/N=C/C=C/c1ccco1`, the Activity result with Salmonella typhimurium [6] and in the data set with Salmonella typhimurium [7] was “Non-toxic” throughout. In the data set with Trypanosoma cruzi [5], the IC50 was 9 µM.
For the compound `C=CCn1c(C)csc1=N/N=C/c1ccc([N+](=O)[O-])s1`, the concentration for half-maximal inhibition (IC50) with Trypanosoma cruzi [2] is 2.55 µM; in the data set on Trypanosoma cruzi [5] it was 20 µM. For the same compound, the Activity result in the data set with Salmonella typhimurium [8] and in the data set with Salmonella typhimurium [9] was “Non-toxic” throughout.
Turning to `CC1CS(=O)(=O)CCN1/N=C/c1ccc([N+](=O)[O-])o1` (stereo unspecified) [NIFURTIMOX], the selectivity ratio in data set [10] and in data set [11] was 200 in each case. The IC50 with Trypanosoma cruzi [12] was 0.45 µM and 2.4 µM; in the data set with Trypanosoma cruzi [5], 8 µM. Further, the Ratio IC50 in data set [13] amounted to 150.
Take `C=CCNC(=S)N/N=C/C=C/c1ccc([N+](=O)[O-])s1`: the half-maximal inhibitory concentration (IC50) in the data set with Trypanosoma cruzi [2] was 1.29 µM; in the data set on Trypanosoma cruzi [5] it was 1.2 µM. The Activity result in the data set with Salmonella typhimurium [14] and with Salmonella typhimurium [15] was “Toxic” each time. The selectivity ratio in data set [11] was determined as 60. Moreover, the Ratio IC50 in [13] turned out to be 82.
As for `C=CCNC(=S)N/N=C/C=C/C=C/c1cccs1`, the IC90 with Trypanosoma cruzi [1] was over 25 µM. In addition, the Activity result with Salmonella typhimurium [16] and in the data set with Salmonella typhimurium [17] was “Non-toxic” each time. The IC50 in the data set on Trypanosoma cruzi [2] is over 25 µM; with Trypanosoma cruzi [5], 0.6 µM.
Consider `C=CCNc1nnc(-c2ccc([N+](=O)[O-])s2)s1`, for which the IC90 in the data set with Trypanosoma cruzi [1] stood at 15.9 µM. The IC50 was found to be 5 µM with Trypanosoma cruzi [2] and 12 µM in the data set with Trypanosoma cruzi [5]. Moreover, the selectivity ratio in data set [11] amounted to 50. Further, the Activity entry with Salmonella typhimurium [18] and in the data set with Salmonella typhimurium [19] was “Non-toxic” throughout.
Consider `S=C(N/N=C/c1cccs1)Nc1ccccc1`, for which, in the data set with Trypanosoma cruzi [5], the half-inhibitory concentration (IC50) was determined as 4.7 µM. In addition, the Ratio IC50 in [20] worked out at 21.
